KDM4C inh: blocks human GASC-1 (KDM4C) demethylase activity; GST-KDM4C 2-372, H3K9me3 peptide, LANCE TR-FRET; inhibition, % at 12.5 µM; actives 0.15% (n = 96,000); AID 720574;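 active = mean replicate inhibition above about 25%, with at least 55% of replicates also reaching it, limit read from the data, passing the limit was not always enough; inconclusive = only one of those two conditions met; inactive = neither condition met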
Target sequence (Q9H3R0 2-372 limits assumed): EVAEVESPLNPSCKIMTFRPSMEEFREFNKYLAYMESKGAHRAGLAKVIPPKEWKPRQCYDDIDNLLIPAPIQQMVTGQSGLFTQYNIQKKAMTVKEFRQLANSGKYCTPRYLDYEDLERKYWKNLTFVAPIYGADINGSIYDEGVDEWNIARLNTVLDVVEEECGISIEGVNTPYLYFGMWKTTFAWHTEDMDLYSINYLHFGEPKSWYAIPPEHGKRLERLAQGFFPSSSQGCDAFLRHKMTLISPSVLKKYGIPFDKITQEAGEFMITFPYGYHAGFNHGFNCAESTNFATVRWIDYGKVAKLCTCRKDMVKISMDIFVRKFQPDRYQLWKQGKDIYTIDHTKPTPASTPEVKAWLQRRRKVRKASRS
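Test system: N-terminal GST-fused human GASC-1 (KDM4C) fragment, residues 2-372; quantity: GASC-1 enzyme at 10 nM final in reaction; dosing: single dose; schedule: 30 min demethylation and 1 h detection at room temperature; signal: LANCE TR-FRET, excitation 340 nm, emissions 618 and 671 nm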
T cruzi growth-1: blocks T. cruzi growth in NIH3T3 culture. T. cruzi beta-gal in NIH3T3, GalScreen luminescence, 90 h. inhibition, % at 8.34 µM. actives 5.9% (n = 77,000). AID 624255;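 active = mean inhibition above about 93%, with at least 55% of replicates each passing it, limit read from the data, passing the limit was not always enough; inconclusive = only one of those two conditions holds; inactive = neither condition holds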
IDH1 R132H inh: inhibitors of human IDH1 R132H. IDH1 R132H reductase, diaphorase/resazurin fluorescence, 60 min. inhibition, % at 10 µM. actives 0.18% (n = 70,000); in the data active = inhibition above about 34%; inconclusive = no clear call, values can overlap the other calls; inactive = below about 11%;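 also: 0% = DMSO and 100% = no enzyme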
T cruzi growth-2: Trypanosoma cruzi proliferation inhibition. shares compounds with T cruzi growth-1. T. cruzi beta-gal in NIH3T3, GalScreen luminescence, 90 h. inhibition, % at 8.35 µM. actives 72% (n = 5,600);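 active = mean replicate inhibition above about 95% and at least 55% of replicates individually reaching it, limit read from the data; inconclusive = only one of the two criteria is met; inactive = neither criterion is met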
T cruzi growth-3: blocks T. cruzi growth in NIH3T3 host cells | actives 21% (n = 5,600) | inhibition, % at 2.09 µM | AID 651740 | T. cruzi beta-gal in NIH3T3, GalScreen luminescence, 90 h | shares compounds with T cruzi growth-1;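 active = mean inhibition above about 95%, with at least 55% of replicates also reaching it, limit read from the data; inconclusive = meets just one of the two conditions; inactive = meets neither condition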;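 also: plate controls were neutral control median for no effect and positive control median for full effect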
NIH3T3 tox: kills mouse NIH/3T3 fibroblasts; shares compounds with T cruzi growth-1; NIH/3T3 viability, CellTiter-Glo ATP luminescence, 90 h; cytotoxicity (signal decrease), % at 8.35 µM; actives 14% (n = 5,600); AID 651742;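 active = mean signal decrease across replicates above about 35% based on untreated-well scatter, with enough replicates individually passing, limit read from the data; inconclusive = no rule stated though some were filed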;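 also: 0% = median of neutral control wells and 100% = median of positive control wells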
NIH3T3 tox 2: kills mouse NIH/3T3 fibroblasts; shares compounds with T cruzi growth-1; NIH/3T3 viability, CellTiter-Glo ATP luminescence, 90 h; inhibition, % at 24.9 µM; actives 56% (n = 5,600); AID 651744;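 active = mean loss of cell viability signal at or above a set limit, and enough replicates individually reaching it; inconclusive = meets only the mean limit or only the replicate share; inactive = meets neither condition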;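 also: 0% = median of neutral control wells and 100% = median of positive control wells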
Numbers without * were called inactive. This excerpt belongs to a sample that is enriched for hits.

Screening COC(=O)[C@H]1[C@H](CO)[C@H]2Cn3c(ccc(-c4cccc(C(=O)N(C)C)c4)c3=O)[C@H]2N1CC1CC1 returned KDM4C inh 2 and T cruzi growth-1 44.
Screening CN1c2ccc(C#Cc3cccnc3)cc2[C@@H]2[C@@H](CCN2C(=O)C2CC2)[C@H]1CO returned KDM4C inh 4, T cruzi growth-1 99*, T cruzi growth-2 96*, T cruzi growth-3 17, NIH3T3 tox 8 and NIH3T3 tox 2 25*.
`CC(C)CC#Cc1ccc2c(c1)O[C@H](CN(C)Cc1ccncc1)[C@@H](C)CN([C@@H](C)CO)S2(=O)=O` gave KDM4C inh 4, T cruzi growth-1 130*, IDH1 R132H inh 7, T cruzi growth-2 94, T cruzi growth-3 111*, NIH3T3 tox inconclusive and NIH3T3 tox 2 106*.
For O=C(CCOc1ccccc1)Nc1nc2c(ccc3ccccc32)s1 the results were IDH1 R132H inh -1.
For CC(C)CC#Cc1ccc2c(c1)O[C@H](CN(C)Cc1ccc(F)cc1)[C@@H](C)CN([C@@H](C)CO)S2(=O)=O the results were KDM4C inh -3, T cruzi growth-1 101 and IDH1 R132H inh 5.
Screening C[C@H](CO)N1C[C@H](C)[C@H](CN(C)S(=O)(=O)c2ccccc2)OCCCC[C@H](C)Oc2ccc(NC(=O)Nc3ccccc3)cc2C1=O returned KDM4C inh 0, T cruzi growth-1 100*, IDH1 R132H inh 2, T cruzi growth-2 108*, T cruzi growth-3 65, NIH3T3 tox -10 and NIH3T3 tox 2 54*.
Screening CCS(=O)(=O)N1CCCCN2[C@H](CO)[C@@H](c3ccc(-c4ccccc4C)cc3)[C@H]2C1 returned KDM4C inh 0 and T cruzi growth-1 61.
OC[C@@H]1[C@@H](c2ccc(-c3ccccc3)cc2)[C@H]2CN(Cc3cncnc3)CCCCN12 was read as KDM4C inh 0 and T cruzi growth-1 26.
For CN(C)CC(=O)N1[C@H](C#N)[C@@H](c2ccc(C#CC3CC3)cc2)[C@H]1CO the results were KDM4C inh -1 and T cruzi growth-1 16.
For O=C(Cn1cnc2sc(-c3ccccc3)cc2c1=O)Nc1cccc(C(F)(F)F)c1 the results were IDH1 R132H inh 0.
For C[C@@H]1CN([C@@H](C)CO)C(=O)Cc2cc(NC(=O)C3CC3)ccc2O[C@H]1CN(C)Cc1ccc(Cl)c(Cl)c1 the results were KDM4C inh 1, T cruzi growth-1 124*, IDH1 R132H inh 2, T cruzi growth-2 98*, T cruzi growth-3 33, NIH3T3 tox 40* and NIH3T3 tox 2 106*.
CN1c2ccc(-c3ccc(F)cc3)cc2[C@@H]2[C@@H](CCN2C(=O)Cc2cccnc2)[C@H]1CO was read as KDM4C inh 1, T cruzi growth-1 115*, T cruzi growth-2 117*, T cruzi growth-3 103*, NIH3T3 tox -9 and NIH3T3 tox 2 3.
C[C@H]1CCCCO[C@@H](CN(C)S(=O)(=O)c2ccc(F)cc2)[C@@H](C)CN([C@@H](C)CO)C(=O)c2cc(NC(=O)Nc3ccc(F)cc3)ccc2O1 was read as KDM4C inh -1, T cruzi growth-1 96*, IDH1 R132H inh 0, T cruzi growth-2 105*, T cruzi growth-3 99*, NIH3T3 tox 29 and NIH3T3 tox 2 43*.
`C[C@@H]1CCCCO[C@@H](CN(C)C(=O)NC2CCCCC2)[C@@H](C)CN([C@H](C)CO)C(=O)c2cc(NC(=O)Nc3ccc(C(F)(F)F)cc3)ccc2O1` gave KDM4C inh 3, T cruzi growth-1 84 and IDH1 R132H inh 0.

Source: PubChem BioAssay (Broad Institute)
